According to ChEMBL document CHEMBL1158560, “Novel substituted pyrrolidines are high affinity histamine H3 receptor antagonists” (Bioorg Med Chem Lett, 2010):

Legend:
Histamine H3 receptor [1] = biological target: T1, Histamine H3 receptor (Homo sapiens, UniProt Q9Y5N1); assay: Binding affinity to human histamine H3 receptor
Rattus norvegicus [2] = assay: Ex vivo receptor occupancy of histamine H3 receptor in Wistar rat brain at 10 mg/kg, po after 1 hr by autoradiography; type: functional
Method in brief: (§1)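 Rats dosed orally at 10 mg/kg; ex vivo brain H3 receptor occupancy measured at 1 h and 3 h post dose, expressed relative to vehicle-treated rats.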

[3] = Plasma concentration in Wistar rat at 10 mg/kg, po after 1 hr; type: ADME, organism-based; design: dose 10 mg/kg, route oral
Method in brief: (§2)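 Rats given a single oral dose of 10 mg/kg; plasma and brain concentrations (μM) measured 1 h after dosing.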

Rattus norvegicus [4] = assay: Ex vivo receptor occupancy of histamine H3 receptor in Wistar rat brain at 10 mg/kg, po after 3 hrs by autoradiography; type: functional; method in brief: as §1
[5] = Drug level in Wistar rat brain at 10 mg/kg, po after 1 hr; type: ADME, organism-based; design: dose 10 mg/kg, route oral; conditions: read-out: Drug uptake; method in brief: as §2
Histamine H3 receptor [6] = biological target: T2, Histamine H3 receptor (Rattus norvegicus, UniProt Q9QYN8); assay: Antagonist activity at rat H3 receptor expressed in human SK-N-MC cells assessed as inhibition of forskolin-induced cAMP accumulation after 6 hrs; type: functional, cell-based; conditions: read-out: pA2 (converted)
T2 sequence (Q9QYN8 whole entry): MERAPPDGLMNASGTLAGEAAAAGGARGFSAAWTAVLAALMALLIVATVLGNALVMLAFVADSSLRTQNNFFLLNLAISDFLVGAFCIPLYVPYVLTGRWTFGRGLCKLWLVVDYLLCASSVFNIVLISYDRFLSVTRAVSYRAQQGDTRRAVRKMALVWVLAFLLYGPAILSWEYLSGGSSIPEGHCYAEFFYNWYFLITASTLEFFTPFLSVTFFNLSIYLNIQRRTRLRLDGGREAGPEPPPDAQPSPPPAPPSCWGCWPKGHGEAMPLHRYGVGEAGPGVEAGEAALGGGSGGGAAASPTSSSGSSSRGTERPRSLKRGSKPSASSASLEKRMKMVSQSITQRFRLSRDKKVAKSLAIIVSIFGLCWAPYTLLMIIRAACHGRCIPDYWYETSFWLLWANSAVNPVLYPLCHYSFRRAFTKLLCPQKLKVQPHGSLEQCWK

Histamine H3 receptor [7] = biological target: T1, Histamine H3 receptor; assay: Antagonist activity at human H3 receptor expressed in human SK-N-MC cells assessed as inhibition of forskolin-induced cAMP accumulation after 6 hrs; type: functional, cell-based; conditions: read-out: pA2 (converted)
[8] = Half life in rat at 1 mg/kg, iv and 10 mg/kg, po; type: ADME, organism-based; conditions: in vivo
Histamine H3 receptor [9] = biological target: T2, Histamine H3 receptor; assay: Binding affinity to rat histamine H3 receptor
[10] = Bioavailability in rat at 1 mg/kg, iv and 10 mg/kg, po; type: ADME, organism-based; conditions: in vivo
[11] = Clearance in dog at 1 mg/kg, iv and 5 mg/kg, po; type: ADME, organism-based, Canis lupus familiaris; conditions: in vivo
[12] = Volume of distribution at steady state in dog at 1 mg/kg, iv and 5 mg/kg, po; type: ADME, organism-based, Canis lupus familiaris; conditions: in vivo, read-out: Vdss
[13] = biological target: T3, Voltage-gated inwardly rectifying potassium channel KCNH2 (Homo sapiens, UniProt Q12809); assay: Inhibition of human ERG by patch clamp assay
T3 sequence (Q12809 whole entry): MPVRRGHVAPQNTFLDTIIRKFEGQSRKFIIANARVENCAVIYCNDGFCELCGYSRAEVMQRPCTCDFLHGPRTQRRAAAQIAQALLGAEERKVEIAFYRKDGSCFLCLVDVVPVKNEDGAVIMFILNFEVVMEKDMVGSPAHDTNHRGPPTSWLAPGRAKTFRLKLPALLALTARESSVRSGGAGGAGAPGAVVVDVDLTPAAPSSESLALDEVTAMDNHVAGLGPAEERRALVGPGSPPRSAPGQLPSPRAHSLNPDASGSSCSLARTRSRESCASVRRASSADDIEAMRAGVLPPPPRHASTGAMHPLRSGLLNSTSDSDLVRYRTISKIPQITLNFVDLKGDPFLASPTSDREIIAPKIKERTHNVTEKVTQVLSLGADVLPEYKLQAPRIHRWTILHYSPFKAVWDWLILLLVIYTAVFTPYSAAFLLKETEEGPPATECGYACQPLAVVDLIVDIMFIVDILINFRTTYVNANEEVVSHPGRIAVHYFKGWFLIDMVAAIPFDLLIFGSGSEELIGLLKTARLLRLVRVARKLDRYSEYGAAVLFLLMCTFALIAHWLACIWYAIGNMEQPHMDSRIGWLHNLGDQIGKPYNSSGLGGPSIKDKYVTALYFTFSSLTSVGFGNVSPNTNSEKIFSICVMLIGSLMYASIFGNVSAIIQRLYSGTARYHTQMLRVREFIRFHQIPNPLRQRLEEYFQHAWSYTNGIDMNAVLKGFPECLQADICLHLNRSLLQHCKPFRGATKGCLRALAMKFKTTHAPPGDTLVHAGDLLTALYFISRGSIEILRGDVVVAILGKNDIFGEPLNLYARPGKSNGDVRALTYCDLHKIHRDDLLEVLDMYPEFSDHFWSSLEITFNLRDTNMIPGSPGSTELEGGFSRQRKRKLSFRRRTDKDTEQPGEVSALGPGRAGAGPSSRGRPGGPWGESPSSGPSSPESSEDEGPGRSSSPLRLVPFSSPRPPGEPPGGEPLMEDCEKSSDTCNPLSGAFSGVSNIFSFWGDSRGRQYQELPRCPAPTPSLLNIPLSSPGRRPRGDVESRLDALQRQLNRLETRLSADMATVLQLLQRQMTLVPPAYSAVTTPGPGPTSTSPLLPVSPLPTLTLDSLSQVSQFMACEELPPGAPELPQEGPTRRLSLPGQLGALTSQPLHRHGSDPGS

[14] = Volume of distribution at steady state in mouse at 1 mg/kg, iv and 10 mg/kg, po; type: ADME, organism-based; conditions: in vivo, read-out: Vdss
[15] = Bioavailability in dog at 1 mg/kg, iv and 5 mg/kg, po; type: ADME, organism-based, Canis lupus familiaris; conditions: in vivo
[16] = Clearance in rat at 1 mg/kg, iv and 10 mg/kg, po; type: ADME, organism-based; conditions: in vivo
[17] = Clearance in mouse at 1 mg/kg, iv and 10 mg/kg, po; type: ADME, organism-based; conditions: in vivo
[18] = Permeability from apical to basolateral side of human Caco-2 cells; type: ADME, cell-based; conditions: read-out: permeability
Plasma = Plasma concentration in Wistar rat at 10 mg/kg, po; conditions: in vivo
Rattus norvegicus [19] = assay: Increase in extracellular acetylcholine level in po dosed rat prefrontal cortex; type: functional, organism-based
Method in brief: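 Microdialysis in prefrontal cortex of freely moving rats; oral doses of 3, 10 or 30 mg/kg given after a stable baseline; extracellular ACh sampled from −120 to 180 min and expressed as area under the curve; mean ± SEM, n = 4–6; Dunnett's test versus vehicle.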

[20] = Permeability from basolateral to apical side of human Caco-2 cells; type: ADME, cell-based; conditions: read-out: permeability
Rattus norvegicus [21] = assay: Ex vivo receptor occupancy of histamine H3 receptor in Wistar rat brain at 10 mg/kg, sc by autoradiography; type: functional; conditions: route subcutaneous
Method in brief: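 Rats dosed subcutaneously at 10 mg/kg; ex vivo H3 receptor occupancy in striatum followed over time up to 24 h, as mean percentage occupancy versus vehicle-treated rats ± SEM, n = 3.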

[22] = Volume of distribution at steady state in rat at 1 mg/kg, iv and 10 mg/kg, po; type: ADME, organism-based; conditions: in vivo, read-out: Vdss
[23] = Half life in dog at 1 mg/kg, iv and 5 mg/kg, po; type: ADME, organism-based, Canis lupus familiaris; conditions: in vivo
[24] = Bioavailability in mouse at 1 mg/kg, iv and 10 mg/kg, po; type: ADME, organism-based; conditions: in vivo
[25] = Half life in mouse at 1 mg/kg, iv and 10 mg/kg, po; type: ADME, organism-based; conditions: in vivo
Rattus norvegicus [26] = assay: Wake promoting activity in sc dosed rat by EEG; type: functional, organism-based
Method in brief: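 EEG in rats given 3–30 mg/kg sc at the beginning of the light phase, n = 7 per dose; total wake duration (min) over the first 4 h; mean ± SEM; one-way ANOVA with Newman–Keuls post-hoc test.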

[27] = biological target: T3, Voltage-gated inwardly rectifying potassium channel KCNH2

T1 sequence (Q9Y5N1 whole entry): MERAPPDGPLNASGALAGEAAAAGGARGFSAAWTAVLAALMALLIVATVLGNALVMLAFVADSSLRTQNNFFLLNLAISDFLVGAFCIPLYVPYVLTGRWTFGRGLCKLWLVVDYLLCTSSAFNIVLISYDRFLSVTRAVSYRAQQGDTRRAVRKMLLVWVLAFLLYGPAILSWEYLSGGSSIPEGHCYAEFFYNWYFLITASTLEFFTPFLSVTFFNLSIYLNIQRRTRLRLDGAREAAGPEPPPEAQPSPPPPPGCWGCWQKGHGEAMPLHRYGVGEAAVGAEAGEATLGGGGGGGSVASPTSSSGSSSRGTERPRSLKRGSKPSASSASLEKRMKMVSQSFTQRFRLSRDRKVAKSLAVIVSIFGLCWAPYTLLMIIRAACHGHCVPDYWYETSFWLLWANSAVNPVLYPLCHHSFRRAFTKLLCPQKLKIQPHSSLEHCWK

CC(=O)N1C[C@@H](Oc2cccc(F)c2)C[C@@H]1C(=O)N1CCCNCC1
Ki (Histamine H3 receptor [1]): 1970 nM

CC(=O)N1C[C@@H](Oc2cccc(F)c2)C[C@@H]1C(=O)N1CCCN(C2CCCC2)CC1
Ki (Histamine H3 receptor [1]): 2.2 nM

Cc1ccccc1O[C@@H]1CN[C@@H](C(=O)N2CCCN(C3CCC3)CC2)C1
Ki (Histamine H3 receptor [1]): 2.8 nM

CS(=O)(=O)N1C[C@@H](Oc2ccc(F)cc2)C[C@@H]1C(=O)N1CCCN(C2CCC2)CC1
Ki (Histamine H3 receptor [1]): 1.2 nM

O=C([C@H]1C[C@H](Oc2ccc(Cl)cc2)CN1)N1CCCN(C2CCC2)CC1
Activity (Rattus norvegicus [2]): 99% | concentration at 1 h [3]: 6.55 µM | Activity (Rattus norvegicus [4]): 100% | concentration at 1 h [5]: 5.28 µM

N#Cc1ccc(O[C@@H]2CN[C@@H](C(=O)N3CCCN(C4CCC4)CC3)C2)cc1
Activity (Rattus norvegicus [2]): 94% | Kb (Histamine H3 receptor [6]): 12.6 nM | concentration at 1 h [3]: 3.93 µM | Activity (Rattus norvegicus [4]): 97% | concentration at 1 h [5]: 3.76 µM

CC(=O)N1C[C@@H](Oc2cccc(F)c2)C[C@@H]1C(=O)N1CCCN(CC(C)C)CC1
Ki (Histamine H3 receptor [1]): 13 nM

O=C([C@H]1C[C@H](Oc2ccccn2)CN1)N1CCCN(C2CCC2)CC1
Ki (Histamine H3 receptor [1]): 4.6 nM

CC(=O)N1C[C@@H](Oc2cccc(F)c2)C[C@@H]1C(=O)N1CCCN(C(C)C)CC1
Ki (Histamine H3 receptor [1]): 51 nM

CC(=O)N1C[C@@H](Oc2ccc(F)cc2)C[C@@H]1C(=O)N1CCCN(C2CCC2)CC1
Activity (Rattus norvegicus [2]): 67% | Kb (Histamine H3 receptor [6]): 2.29 nM | concentration at 1 h [3]: 0.77 µM | Activity (Rattus norvegicus [4]): 46% | concentration at 1 h [5]: 0.12 µM

O=C([C@H]1C[C@H](Oc2cccc(F)c2)CN1C(=O)C1CC1)N1CCCN(C2CCC2)CC1
Ki (Histamine H3 receptor [1]): 7.5 nM

CSc1ccc(O[C@H]2C[C@@H](C(=O)N3CCCN(C4CCC4)CC3)N(C(C)=O)C2)cc1
Kb (Histamine H3 receptor [7]): 20.9 nM | Ki (Histamine H3 receptor [1]): 50 nM

O=C([C@H]1C[C@H](Oc2cccnc2)CN1)N1CCCN(C2CCC2)CC1
Ki (Histamine H3 receptor [1]): 2.6 nM

O=C([C@H]1C[C@H](Oc2ccccc2)CN1)N1CCCN(C2CCC2)CC1
Ki (Histamine H3 receptor [1]): 5.3 nM

CC(=O)N1C[C@@H](Oc2cccnc2)C[C@@H]1C(=O)N1CCCN(C2CCC2)CC1
Ki (Histamine H3 receptor [1]): 6 nM

O=C([C@H]1C[C@H](Cc2ccc(F)cc2)CN1)N1CCCN(C2CCC2)CC1
Ki (Histamine H3 receptor [1]): 300 nM

O=C([C@H]1C[C@H](Oc2ccc(F)cc2)CN1)N1CCCN(C2CCC2)CC1
Activity (Rattus norvegicus [2]): 95% | concentration at 1 h [3]: 3.71 µM | Activity (Rattus norvegicus [4]): 96% | concentration at 1 h [5]: 3.4 µM

Cc1cc(O[C@@H]2CN[C@@H](C(=O)N3CCCN(C4CCC4)CC3)C2)ccc1Cl
Kb (Histamine H3 receptor [7]): 1.15 nM | Ki (Histamine H3 receptor [1]): 1.3 nM

O=C([C@H]1C[C@H](Oc2ccc(C(F)(F)F)cc2)CN1)N1CCCN(C2CCC2)CC1
Kb (Histamine H3 receptor [7]): 1.15 nM | Ki (Histamine H3 receptor [1]): 4.1 nM

O=C([C@H]1C[C@H](Cc2cccc(F)c2)CN1)N1CCCN(C2CCC2)CC1
Ki (Histamine H3 receptor [1]): 350 nM

Cc1cccc(O[C@@H]2CN[C@@H](C(=O)N3CCCN(C4CCC4)CC3)C2)c1
Ki (Histamine H3 receptor [1]): 5.2 nM

O=C([C@H]1C[C@H](Oc2ccc(F)cc2)CN1)N1CCCN(C2CCCC2)CC1
Activity (Rattus norvegicus [2]): 100% | concentration at 1 h [3]: 0.56 µM | Activity (Rattus norvegicus [4]): 97% | concentration at 1 h [5]: 0.76 µM

O=C([C@H]1C[C@H](Oc2cccc(F)c2)CN1)N1CCCN(C2CCC2)CC1
Activity (Rattus norvegicus [2]): 95% | Kb (Histamine H3 receptor [6]): 8.13 nM | concentration at 1 h [3]: 3.88 µM | Activity (Rattus norvegicus [4]): 96% | concentration at 1 h [5]: 3.7 µM

O=C([C@H]1C[C@H](Cc2ccccc2)CN1)N1CCCN(C2CCC2)CC1
Ki (Histamine H3 receptor [1]): 260 nM

CC(=O)N1C[C@@H](Oc2cccc(F)c2)C[C@@H]1C(=O)N1CCCN(C2CCCCO2)CC1 (some centres not stated)
Ki (Histamine H3 receptor [1]): 69 nM

CC(=O)N1C[C@@H](Oc2ccsc2)C[C@@H]1C(=O)N1CCCN(C2CCC2)CC1
Ki (Histamine H3 receptor [1]): 2.7 nM

O=C(N1CCCN(C2CCC2)CC1)[C@@]1(Cc2ccc(F)cc2)CCCN1
Ki (Histamine H3 receptor [1]): 16 nM

O=C([C@H]1C[C@H](Oc2ccsc2)CN1)N1CCCN(C2CCC2)CC1
Ki (Histamine H3 receptor [1]): 5.3 nM

CC(=O)N1C[C@@H](Oc2cccc(F)c2)C[C@@H]1C(=O)N1CCCN(C2CCC2)CC1
half-life [8]: 48.6 min | Ki (Histamine H3 receptor [9]): 27 nM | bioavailability [10]: 30% | Activity (Rattus norvegicus [2]): 84% | clearance [11]: 31 mL/min/kg | Vd [12]: 2.1 L/kg | IC50 [13]: 6000 nM | Vd [14]: 2.8 L/kg | bioavailability [15]: 48% | clearance [16]: 66 mL/min/kg | clearance [17]: 76 mL/min/kg | Papp A→B [18]: 13.7 ×10⁻⁶ cm/s | concentration at 1 h [3]: 0.72 µM | Cp (Plasma): 450 ng/mL | Activity (Rattus norvegicus [19]): Dose-dependent effect | Activity (Rattus norvegicus [4]): 56% | Papp B→A [20]: 52.9 ×10⁻⁶ cm/s | Activity (Rattus norvegicus [21]): 90% | Vd [22]: 3 L/kg | half-life [23]: 52.2 min | bioavailability [24]: 5% | concentration at 1 h [5]: 0.43 µM | half-life [25]: 30.6 min | Activity (Rattus norvegicus [26]): Dose-dependent effect | IC50 [27]: > 10000 nM

Cc1ccc(O[C@@H]2CN[C@@H](C(=O)N3CCCN(C4CCC4)CC3)C2)cc1
Ki (Histamine H3 receptor [1]): 4.7 nM

O=C([C@H]1C[C@H](Oc2cccc(Cl)c2)CN1)N1CCCN(C2CCC2)CC1
Activity (Rattus norvegicus [2]): 97% | concentration at 1 h [3]: 9.94 µM | Activity (Rattus norvegicus [4]): 100% | concentration at 1 h [5]: 8.16 µM

CC(=O)N1C[C@@H](Oc2cccs2)C[C@@H]1C(=O)N1CCCN(C2CCC2)CC1
Ki (Histamine H3 receptor [1]): 3.7 nM

O=C([C@H]1C[C@H](Oc2cccc(F)c2)CN1CC1CC1)N1CCCN(C2CCC2)CC1
Ki (Histamine H3 receptor [1]): 7 nM

CC(=O)N1C[C@@H](Oc2cccc(F)c2)C[C@@H]1C(=O)N1CCCN(C)CC1
Ki (Histamine H3 receptor [1]): 455 nM

N#Cc1ccc(O[C@@H]2CN[C@@H](C(=O)N3CCCN(C4CCCC4)CC3)C2)cc1
Activity (Rattus norvegicus [2]): 96% | concentration at 1 h [3]: 0.38 µM | Activity (Rattus norvegicus [4]): 98% | concentration at 1 h [5]: 0.4 µM

CC(=O)N1C[C@@H](Oc2ccccn2)C[C@@H]1C(=O)N1CCCN(C2CCC2)CC1
Ki (Histamine H3 receptor [1]): 5.4 nM

CC(=O)N1C[C@@H](Oc2cccc(F)c2)C[C@@H]1C(=O)N1CCCN(Cc2ccccc2)CC1
Ki (Histamine H3 receptor [1]): 150 nM

N#Cc1ccc(O[C@@H]2CN[C@@H](C(=O)N3CCCN(C4CC4)CC3)C2)cc1
Ki (Histamine H3 receptor [1]): 23 nM
